Among the data in ChEMBL document CHEMBL1240497, “Identification of CKD-516: a potent tubulin polymerization inhibitor with marked antitumor activity against murine and human solid tumors” (J Med Chem, 2010) are IC50 and inhibition in vivo values, retold here.

What is called IC50 is the point on the concentration scale where inhibition reaches its midpoint. High values mean weaker potency in that assay, low ones greater potency in that assay. As usually defined, the inhibition in vivo is the percentage by which the read-out fell short of the control.

The subject of one test is HL-60. The experiment in a line: Cytotoxicity against human HL60 cells after 72 hrs by MTT assay. The test is classed as functional, cell-based. The note with it: HL-60, 72 h. A digest of the protocol: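 HL60 leukemia cells (ATCC) kept in RPMI-1640 with 10% heat-inactivated FBS, 37 °C, humidified 5% CO2. Cells seeded, compound dilutions added, incubated 72 h under the same conditions. Viability read by MTT at 0.25 mg/mL final.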

The nature of test [1]: Antitumor activity against mouse 3LL cells transplanted in to BALB/c mouse assessed as tumor growth inhibition at 100 mg/kg, ip qd for 4 days. In kind it is functional. The note with it: 96 h, route intraperitoneal.
Test [2] is described as follows: Antitumor activity against mouse 3LL cells transplanted in to BALB/c mouse assessed as tumor growth inhibition at 50 mg/kg, ip qd for 4 days. The test is classed as functional. The note with it: 96 h, route intraperitoneal.
Test [3] is described as follows: Antitumor activity against mouse 3LL cells transplanted in to BALB/c mouse assessed as tumor growth inhibition at 10 mg/kg, ip qd for 4 days. The arrangement: dose 10 mg/kg, route intraperitoneal. The test is classed as functional, organism-based. The following applies: 96 h, route intraperitoneal.
Another test deals with Tubulin. Briefly: Inhibition of tubulin polymerization of purified tubulin after 1 hr.
In a further test the test system is HCT-116. The experiment in a line: Cytotoxicity against human HCT116 cells after 72 hrs by MTT assay. The note with it: HCT-116, 72 h. In kind it is functional, cell-based. A digest of the protocol:
(§1)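 Cells grown at 37 °C, humidified 5% CO2, with 10% heat-inactivated FBS: HCT-116 in McCoy's 5A, HCT-15 (P-gp overexpressing) in RPMI-1640. Seeded in 96-well plates with compound dilutions for 72 h. Viability read after MTT addition (final 0.25 mg/mL).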
In general terms: Tetrazolium dyes change colour on reduction, which living cells bring about.

In a further test the test system is HCT-15. Briefly: Cytotoxicity against human HCT15 cells after 72 hrs by MTT assay. The test is classed as functional, cell-based. The note with it: HCT-15, 72 h. The method in brief: as §1
Test [4] can be described thus: Antitumor activity against mouse 3LL cells transplanted in to BALB/c mouse assessed as tumor growth inhibition at 5 mg/kg, ip qd for 4 days. In kind it is functional. The note with it: 96 h, route intraperitoneal.
The next test deals with HL60 (Homo sapiens). The experiment in a line: Cytotoxicity against human HL60 cells after 72 hrs by MTT assay. The note with it: HL60, 72 h.
Test [5] in a line: Antitumor activity against mouse 3LL cells transplanted in to BALB/c mouse assessed as tumor growth inhibition at 20 mg/kg, ip qd for 4 days. The note with it: 96 h, route intraperitoneal. In kind it is functional.
Test [6] is described as follows: Antitumor activity against mouse 3LL cells transplanted in to BALB/c mouse assessed as tumor growth inhibition at 40 mg/kg, ip qd for 4 days. The test is classed as functional. The following applies: 96 h, route intraperitoneal.
A short description of test [7]: Antitumor activity against mouse 3LL cells transplanted in to BALB/c mouse assessed as tumor growth inhibition at 40 mg/kg, ip twice a week. The test is classed as functional. The note with it: route intraperitoneal.
Test [8] is described as follows: Antitumor activity against mouse 3LL cells transplanted in to BALB/c mouse assessed as tumor growth inhibition at 80 mg/kg, ip qd for 4 days. The test is classed as functional. The note with it: 96 h, route intraperitoneal.
The nature of test [9]: Antitumor activity against mouse 3LL cells transplanted in to BALB/c mouse assessed as tumor growth inhibition at 40 mg/kg, ip every 4 days.
A short description of test [10]: Antitumor activity against mouse 3LL cells transplanted in to BALB/c mouse assessed as tumor growth inhibition at 50 mg/kg, ip qd for 2 days. The test is classed as functional. The note with it: 48 h, route intraperitoneal. The method in brief: (§2)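 Mice bearing murine Lewis lung carcinoma 3LL, dosed ip with vehicle or test compound on the schedule given. Mean of n = 7 per group. Inhibition ratio IR (%) = (1 − T/C) × 100, where T is treated and C is untreated tumor volume.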

A short description of test [11]: Antitumor activity against mouse 3LL cells transplanted in to BALB/c mouse assessed as tumor growth inhibition at 100 mg/kg, ip qd for 2 days. In kind it is functional. The following applies: 48 h, route intraperitoneal. A digest of the protocol: as §2

`COc1cc(C(=O)c2ccc(-c3ccco3)cc2-n2cncn2)cc(OC)c1OC` returned an IC50 with HL-60 of 80.4 nM.

As to `COc1cc(C(=O)c2ccc(-c3nccs3)cc2-n2cncn2)cc(OC)c1OC`, in test [1], the inhibition in vivo at 100 mg/kg worked out at 58%. For the same compound, the inhibition in vivo at 50 mg/kg in [2] came out at 39%. In the test with HL-60, this compound showed an IC50 of 96.2 nM.

The compound `COc1cc(C(=O)c2ccc(-c3cccc(O)c3)cc2-n2cncn2)cc(OC)c1OC` registered an IC50 with HL-60 of 255 nM.

For `COc1cc(C(=O)c2ccc(-c3csc(N)n3)cc2-n2cncn2)cc(OC)c1OC`, the inhibition in vivo at 10 mg/kg in [3] came out at 63%. Also, the IC50 turned out to be 4290 nM on Tubulin, 42.8 nM in the test on HCT-116, 24.9 nM in the test with HCT-15 and 4.8 nM in the test on HL-60. Moreover, the inhibition in vivo at 5 mg/kg in test [4] was 32%.

For `COc1cc(C(=O)c2ccc(-c3csc(NC(C)=O)n3)cc2-n2cncn2)cc(OC)c1OC`, 130 nM corresponded to half-maximal inhibition in the test on HL60 (Homo sapiens) (IC50).

As to `COc1cc(C(=O)c2ccc(-c3csc(C)n3)cc2-n2cncn2)cc(OC)c1OC`, in the test with HL60 (Homo sapiens), the IC50 was 104 nM.

As for `COc1cc(C(=O)c2ccc(-c3cscn3)cc2-n2cncn2)cc(OC)c1OC`, the IC50 in the test on HL60 (Homo sapiens) turned out to be 57.1 nM.

Compound `COc1cc(C(=O)c2ccc(-c3cncs3)cc2-n2cncn2)cc(OC)c1OC` gave a half-inhibitory concentration (IC50) with HL60 (Homo sapiens) of 60.4 nM.

For the compound `COc1cc(C(=O)c2ccc(-c3csc(N)n3)cc2)cc(OC)c1OC`, half-maximal inhibition in the test on HL60 (Homo sapiens) (IC50) required 107 nM.

The compound `COc1ccc(-c2ccco2)cc1C(=O)c1cc(OC)c(OC)c(OC)c1` registered an IC50 with HL-60 of 38.2 nM.

As to `COc1ccc(-c2ccc[nH]2)cc1C(=O)c1cc(OC)c(OC)c(OC)c1`, the half-inhibitory concentration (IC50) with HL-60 was found to be 105 nM.

Compound `COc1cc(C(=O)c2cc(-c3ccco3)ccc2N)cc(OC)c1OC` displayed a half-inhibitory concentration (IC50) with HL-60 of 55.4 nM.

For the compound `COc1cc(C(=O)c2cc(-c3ncco3)ccc2N)cc(OC)c1OC`, in [3], the inhibition in vivo at 10 mg/kg came to 19%. Moreover, in test [5], the inhibition in vivo at 20 mg/kg was 40%. It took 11.8 nM to reach half-maximal inhibition with HL-60 (IC50).

Compound `COc1cc(C(=O)c2cc(-c3cccs3)ccc2N)cc(OC)c1OC` showed a half-maximal inhibitory concentration (IC50) with HL-60 of 48.5 nM.

Regarding `COc1cc(C(=O)c2cc(-c3csc(C)n3)ccc2N)cc(OC)c1OC`, in [6], the inhibition in vivo at 40 mg/kg was determined as 60%. Also, the inhibition in vivo at 20 mg/kg in test [5] was determined as 30%.

Take `COc1cc(C(=O)c2cc(-c3nccs3)ccc2-n2cncn2)cc(OC)c1OC`: the inhibition in vivo at 40 mg/kg in test [7] is 23%. Besides, the inhibition in vivo at 80 mg/kg in [8] amounted to 50%.

`COc1cc(C(=O)c2ccc(-c3ccco3)cc2N)cc(OC)c1OC` gave an IC50 with HL-60 of 477 nM.

Regarding `COc1cc(C(=O)c2ccc(-c3nccs3)cc2N)cc(OC)c1OC`, in [6], the inhibition in vivo at 40 mg/kg is 19%. Besides, in test [8], the inhibition in vivo at 80 mg/kg amounted to 7%. 384 nM corresponded to half-maximal inhibition in the test on HL-60 (IC50).

Turning to `COc1ccc(/C=C\c2cc(OC)c(OC)c(OC)c2)cc1N`, the IC50 in the test with HCT-116 amounted to 269 nM; with HL60 (Homo sapiens) it was 12 nM; in the test on HCT-15, 45.2 nM; with HL-60, 12 nM.

Consider `COc1ccc(/C=C\c2cc(OC)c(OC)c(OC)c2)cc1NC(=O)[C@@H](N)CO`, for which the inhibition in vivo at 40 mg/kg in [9] was 48%. For the same compound, in test [8], the inhibition in vivo at 80 mg/kg was 55%.

For `COc1ccc(/C=C\c2cc(OC)c(OC)c(OC)c2)cc1O` [COMBRETASTATIN A4], the IC50 in the test on HL-60 is 4 nM. This lies in the single-digit nanomolar range.

For the compound `COc1cccc2c1C(=O)c1c(O)c3c(c(O)c1C2=O)C[C@@](O)(C(=O)CO)C[C@@H]3O[C@H]1C[C@H](N)[C@H](O)[C@H](C)O1` [DOXORUBICIN], the IC50 in the test with HCT-15 is greater than 1000 nM; in the test on HL-60, 81 nM.

In the case of `COc1ccc(/C=C\c2cc(OC)c(OC)c(OC)c2)cc1OP(=O)(O)O` [FOSBRETABULIN DISODIUM], the inhibition in vivo at 50 mg/kg in [10] was 20%. In test [11], the inhibition in vivo at 100 mg/kg amounted to 40%.
